# Hits are enriched below; roughly 5.3% of the tested compounds scored in any of these assays.
# Mdm2 MdmX PPI: disrupts the human Mdm2-MdmX interaction. O15151+Q00987. SaOS-2 split-luciferase Mdm2/MdmX complementation, luminescence. inhibition, % at 8 µM. 3% of 330,000 active. AID 485346;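 active means inhibition of at least 50% at 8 µM in the primary screen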
# Calb FLC: affects C. albicans growth with fluconazole; C. albicans CaCi-2 (fluconazole-resistant clinical isolate) + fluconazole, Alamar Blue growth, 48 h; growth inhibition, % (test concentration not listed); 0.57% of 300,000 active;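 active means growth inhibition above about 58% in most replicates, limit read from the data, passing the limit was not always enough; inconclusive means exactly half the replicates above a set limit; inactive means most replicates below a set limit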;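 further: all wells also contain fluconazole at 8 µg/ml as a sub-toxic cotreatment; 0% = median of DMSO wells and 100% = median of geldanamycin control wells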
# NLRP3 yeast inh: NALP3 inhibition in yeast | inhibition, % at 10 µM | AID 2825 | Yeast reconstituted NLRP3/ASC/caspase-1, beta-gal luminescence, 24 h | 0.39% of 330,000 active;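 active means inhibition of 50% or more; inactive means inhibition below 50%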;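 further: plate controls were induced DMSO wells for no effect and uninduced yeast grown without galactose for full effect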
# T cruzi inh: T. cruzi replication inhibition | T. cruzi beta-gal in NIH3T3, luminescence, 90 h | inhibition, % (concentration not given with the values) | 1.4% of 300,000 active | AID 1885;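 active means mean inhibition across valid replicates above about 55%, limit read from the data; inconclusive means mean below that limit but half or more replicates reach it; inactive means mean below it, under half of replicates reach it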;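 further: signal also drops with host cell toxicity which is not excluded here; 0% = plate median of DMSO wells and 100% = zero luminescence signal; higher percent means less beta-gal luminescence so fewer parasites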
#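 System: NIH/3T3 fibroblasts plus reporter T. cruzi. Medium: DMEM plus 2% FBS. Probe or stimulus: 5000 reporter trypomastigotes per well. Compound: single 50 nL compound addition per well in DMSO. Incubation: co-culture of at least 90 h after 3 h attachment. Detection: GalScreen β-gal luminescence, detergent lysis, 60 min. Evaluation: parasite load inhibition, %.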
# CSC inhib: cancer stem cell inhibition; inhibition, % at 7.5 µM; AID 2717; cancer stem cell-like cells viability, luminescence; 1.1% of 300,000 active; in the data active means inhibition above about 75%; inconclusive means no clear call, values can overlap the other calls; tested in HMLE shEcad cells
# Beta cell apopt: blocks beta cell apoptosis | INS-1E cytokine-induced death, ATP luminescence, 48 h; percent of positive-control rescue, neutral wells zero | protection from apoptosis, % (test concentration not listed) | 0.8% of 300,000 active | AID 435005;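 active means Every replicate reaches about 75%, or at least half do and their mean reaches it too, limit read from the data; inconclusive means At least half of replicates reach the limit but their mean does not; inactive means Under half of replicates reach the limit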;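 further: 0% = cytokine-treated negative control wells and 100% = positive control rescue; higher means more ATP so stronger rescue from cytokine killing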
# Mdm2-MdmX conf: human Mdm2/MdmX binding inhibition, confirmed; shares compounds with Mdm2 MdmX PPI; inhibition, % at 8 µM; 55% of 10,000 active; luminescent assay; in the data active means inhibition above about 40%
# FLuc counter: inhibits full-length luciferase, flagging false Mdm2/MdmX hits. 77% of 6,200 active. inhibition, % at 8 µM. AID 504607. SaOS-2 full-length luciferase counterscreen, luminescence. shares compounds with Mdm2 MdmX PPI;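 active means mean inhibition at 8 µM reaching about 37%, which flags the compound as non-specific, limit read from the data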;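 further: p53-null SaOS-2 cells with luciferase driven by a doxycycline-inducible promoter; compound on cells about two nights before reading with doxycycline added after day one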
# * hit, by the source's call; ? = inconclusive; · = no result given.
SMILES,Mdm2 MdmX PPI,Calb FLC,NLRP3 yeast inh,T cruzi inh,CSC inhib,Beta cell apopt,Mdm2-MdmX conf,others
CC(C)COCc1ccc(O)c2ncccc12,59*,98*,-14,52,10,89*,44*,FLuc counter=52*
COc1ccc(C(=O)N/N=C(\C)c2cccc(NC(=O)c3ccc(F)cc3)c2)c(OC)c1,21,17,1,2,16,7,·,
O=[N+]([O-])c1c(NCCCO)cc(Sc2nc3ccccc3s2)c2nonc12,99*,39,18,31,-4,0,56*,FLuc counter=3
COc1ccccc1-c1nnc2sc(-c3cnccn3)nn12,6,-4,24,2,-1,-5,·,
COC(=O)CSc1nnc([C@H](Cc2ccccc2)NC(=O)OC(C)(C)C)o1,-31,-5,12,-4,-11,-8,·,
O=C(c1ccccc1)C(C(=O)N1CCCCC1)n1ccccc1=O (centres undefined),-16,1,4,-6,2,-5,·,
CCOc1cc(-c2c(C#N)c(N)nc3c2CCCC3)ccc1O,34,-8,6,16,·,8,·,
Nc1ncc(Br)cc1S(=O)(=O)Nc1cc(C(F)(F)F)cc(C(F)(F)F)c1,79*,?,22,-36,-6,15,38,FLuc counter=56*
COc1ccc(NC(=O)c2cc3c(-c4ccc(OC)c(OC)c4)nn(C)c3s2)cc1OC,97*,8,12,32,43,23,67*,FLuc counter=50*
CCCC(=O)NC(c1ccco1)c1cc(Cl)c2cccnc2c1O (centres undefined),65*,2,1,62*,-2,82*,46*,FLuc counter=23
Cc1ccc(/C(=N\O)c2oc3c(C)c4oc(=O)cc(C)c4cc3c2C)cc1,74*,31,17,59*,105*,12,30,
CS(=O)(=O)c1ncc(Cl)c(C(=O)Nc2ccc(OC(F)F)cc2)n1,92*,1,29,55*,135*,?,100*,FLuc counter=52*
N=c1c(C(=O)NCC2CCCO2)cc2c(=O)n3ccccc3nc2n1C1CCCCC1 (centres undefined),15,3,7,-9,-3,2,·,
Cc1cc(/C=C2/C(=O)NN(c3ccccc3)C2=O)c(C)n1-c1cccc(O)c1,73*,-49,-23,-26,21,-5,72*,FLuc counter=122*
Nc1nnc(Cc2ccccc2F)s1,-12,7,11,-22,-18,·,·,
Cc1cc(/C=C2\SC(=S)N(C)C2=O)c(C)n1-c1ccc(O)cc1,85*,4,13,2,41,-5,81*,FLuc counter=50*
Cc1ccccc1C(=O)NNC(=O)C(=O)N1CCCCC1,-13,5,2,-1,-9,-5,·,
Cc1nn(-c2ccccc2Cl)c(Cl)c1/C=N/Nc1cccc(C(=O)O)c1,73*,-2,-12,-5,12,-4,83*,FLuc counter=124*
CCOc1ccc(Oc2c(/C=N/NC(=O)COc3ccccc3OC)c(C)nn2-c2ccccc2)cc1,56*,25,2,32,17,8,1,
C#CCOCCOCCOCCNc1nc(N2CCN(C(=O)CCCCCCCCCCNC(=O)Cn3cc(CCCCCN)nn3)CC2)nc(N2CCN(C(=O)CCCCCCCCCCNC(=O)[C@H](CO)n3cc(CCCCCN)nn3)CC2)n1,27,·,33,·,11,7,·,
COc1ccc(CC(O)CC2c3c(cc4c(c3OC)OCO4)CCN2C)cc1 (centres undefined),26,-23,20,5,-2,-18,·,
Cc1ccnc(NC(=O)CCc2c[nH]c3ccccc23)c1,21,5,16,13,0,·,·,
Oc1ccc(CN2CCC(Cc3ccccc3)CC2)c2cccnc12,73*,112*,12,50,·,·,69*,FLuc counter=69*
COc1ccc(-c2cc([C@H]3[C@H]4C=CC[C@@H](C)[C@@H]4C(=O)N3Cc3ccccc3)ccc2F)cc1OC,10,-7,15,16,-1,7,·,
COc1ccc(-c2cc(C)no2)cc1S(=O)(=O)Nc1ccccc1,55*,45,22,6,43,-3,67*,FLuc counter=63*
SMILES,Mdm2 MdmX PPI,Calb FLC,NLRP3 yeast inh,T cruzi inh,CSC inhib,Beta cell apopt,Mdm2-MdmX conf,others
CC(Sc1nnc(Cc2ccc3c(c2)OCO3)o1)C(N)=O (centres undefined),-17,-8,16,-5,1,-2,·,
Cc1ccnc(NC(=O)c2cc3c(=O)oc4ccc(C)cc4c3s2)c1,70*,0,34,-10,-2,32,38,FLuc counter=74*
CCOc1ccc(S(=O)(=O)N2CCCC(C(=O)N3CCCC3)C2)cc1 (centres undefined),6,-28,1,-7,1,0,·,
CC(=O)Nc1ccc(NC(=O)c2cc(=O)c3cc(C)cc(C)c3o2)cc1,67*,-5,21,-2,27,1,54*,FLuc counter=90*
COC(=O)c1c(NC(=O)C2Cc3ccccc3C(=O)O2)sc2c1CCCC2 (centres undefined),19,45,8,31,32,12,·,
O=[N+]([O-])c1ccc(-c2nc(Nc3cccc(O)c3)c3ccccc3n2)cc1,82*,-2,30,-14,94*,·,7,
CCCC(=O)NC(c1ccccc1Cl)c1c(O)ccc2ccccc12 (centres undefined),31,11,4,20,9,2,·,
CCN(C(=O)COC(=O)c1ccc(Cl)cc1N)C1CCCCC1,2,0,4,9,-6,0,·,
O=C(NC1(Cc2ccccc2)CCN(CCCc2ccccc2)C1=O)c1ccccc1 (centres undefined),64*,·,20,·,-10,111*,54*,FLuc counter=40*
CCn1c(SCC(=O)N/N=C/c2ccc(C)s2)nc2ccccc21,58*,4,6,-14,59,8,61*,FLuc counter=59*
COc1cc(NC(=O)c2oc3ccccc3c2C)ccc1NC(=O)c1ccco1,63*,42,18,23,·,0,32,FLuc counter=56*
N#C/C(=C\C=C\c1ccccc1[N+](=O)[O-])C(=O)NC1CCCCC1,99*,40,13,-19,82*,-15,61*,FLuc counter=54*
Cc1cc(-c2ccc(N=Nc3c(S(=O)(=O)O)cc4cc(S(=O)(=O)O)cc(N)c4c3O)c(C)c2)ccc1N=Nc1c(S(=O)(=O)O)cc2cc(S(=O)(=O)O)cc(N)c2c1O,62*,·,34,·,65,77*,57*,FLuc counter=48*
Cc1cccc(C)c1OCc1cc(C(=O)NCC2COCCO2)no1 (centres undefined),14,0,7,-7,5,-2,·,
COc1ccc2c(c1)c1ncn(CCN3CCCC3)c(=O)c1n2C,13,1,0,23,-8,-8,·,
CCc1cc(C)cc(OCCNC(=O)c2cncc(Br)c2)c1,59*,8,24,3,2,-9,29,
COc1cc(NC(=O)COc2ccc(-n3ccnc3)cc2)cc(OC)c1,-34,2,13,-4,-2,-8,·,
CN(C)CCN(C(=O)CCS(=O)(=O)c1ccccc1)c1nc2c(F)cccc2s1,11,-2,13,28,-3,-6,·,
CCSc1nc(-c2ccccc2)nc(C(Cl)Cl)n1,98*,-33,6,0,100*,94*,100*,FLuc counter=4
N#CC1=C(N)Oc2cc(N)ccc2C1c1ccccc1Cl (centres undefined),39,1,-10,6,-3,2,·,
